Measured values taken from ChEMBL document CHEMBL1139434, “Highly potent 1-aminocyclohexane-1-carboxylic acid substituted V2 agonists of arginine vasopressin” (J Med Chem, 2004).
Where a SMILES comes first, the peptide text is derived from it. [ ]: non-standard residue; d: D form. The star is where a group is joined. Cyclohexylacetyl(1-SH) = O=C(CC1(S)CCCCC1)*; Ac6c = NC1(C(=O)O)CCCCC1

Key:
Rattus norvegicus [1] = species: Rattus norvegicus; assay: Compound was evaluated for in vitro uterotonic activity in the absence of magnesium ions in female wistar rats; format: functional; conditions: for Kb: read-out: pA2 (converted)
Procedure, shortened: (§1)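 Uterus from Wistar females estrogenized 48 h beforehand, tested in vitro in the absence of magnesium ions. Synthetic oxytocin was the standard. Dose–response curves built from single additions, or cumulatively without washing between increasing doses. Values are means of three to five separate experiments.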

Rattus norvegicus [2] = species: Rattus norvegicus; assay: Compound was evaluated for antidiuretic activity with t1/2 of 60 in male rats by modified Burn test; format: functional, Urine
Rattus norvegicus [3] = species: Rattus norvegicus; assay: Compound was evaluated for antidiuretic activity with t1/2 of 200 min in male rats by modified Burn test; format: functional, Urine
Rattus norvegicus [4] = species: Rattus norvegicus; assay: (§2) Compound was evaluated for vasopressor activity in phenoxybenzamine-treated male rats; format: functional, organism-based; conditions: read-out: pA2 (converted)
Procedure, shortened: (§3)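 Pressor response measured in phenoxybenzamine-treated male Wistar rats, with synthetic arginine vasopressin as standard. Dose–response curves built from single administrations, or cumulatively without washing between increasing doses. Values are means of three to five separate experiments.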

Rattus norvegicus [5] = species: Rattus norvegicus; assay: as §2; format: functional; procedure, shortened: as §3
Rattus norvegicus [6] = species: Rattus norvegicus; assay: Compound was evaluated for in vitro uterotonic activity in the absence of magnesium ions in female wistar rats; range is 1.5-5.1; format: functional; procedure, shortened: as §1
Rattus norvegicus [7] = species: Rattus norvegicus; assay: Compound was evaluated for antidiuretic activity with t1/2 of 60 min in male rats by modified Burn test; range is 800-50000; format: functional, Urine
Rattus norvegicus [8] = species: Rattus norvegicus; assay: Compound was evaluated for antidiuretic activity with t1/2 of 60 min in male rats by modified Burn test; range is 750-900; format: functional, Urine
Rattus norvegicus [9] = species: Rattus norvegicus; assay: Compound was evaluated for antidiuretic activity with t1/2 of 60 min in male rats by modified Burn test; range is 114-257; format: functional, Urine
Rattus norvegicus [10] = species: Rattus norvegicus; assay: Compound was evaluated for vasopressor activity in phenoxybenzamine-treated male rats; range is 346-370; format: functional; procedure, shortened: as §3
Rattus norvegicus [11] = species: Rattus norvegicus; assay: Compound was evaluated for antidiuretic activity with t1/2 of 60 min in male rats by modified Burn test; range is 1300-1745; format: functional, Urine
Rattus norvegicus [12] = species: Rattus norvegicus; assay: Compound was evaluated for in vitro uterotonic activity in the absence of magnesium ions in female wistar rats; range is 27-63; format: functional; procedure, shortened: as §1

| Compound | Kb (Rattus norvegicus [1]) [nM] | Activity (Rattus norvegicus [2]) [IU/mg] | Activity (Rattus norvegicus [3]) [IU/mg] | Activity (Rattus norvegicus [1]) [IU/mg] | Activity (Rattus norvegicus [5]) [IU/mg] | also measured |
| --- | --- | --- | --- | --- | --- | --- |
| CC(C)[C@H](NC(=O)[C@H](Cc1ccccc1)NC(=O)C1(NC(=O)CCS)CCCCC1)C(=O)N[C@@H](CC(N)=O)C(=O)N[C@@H](CS)C(=O)N1CCC[C@H]1C(=O)N[C@H](CCCN=C(N)N)C(=O)NCC(N)=O | 15.5 | ~4500 | ~50000 | – | – | Kb (Rattus norvegicus [4]): 724 nM |
| NC(=O)CC[C@H](NC(=O)C1(NC(=O)[C@H](Cc2ccc(O)cc2)NC(=O)[C@@H](N)CS)CCCCC1)C(=O)N[C@@H](CC(N)=O)C(=O)N[C@@H](CS)C(=O)N1CCC[C@H]1C(=O)N[C@H](CCCN=C(N)N)C(=O)NCC(N)=O | – | ~0.1 | ~1.4 | 0 | 0 | – |
| NC(=O)CC[C@H](NC(=O)[C@H](Cc1ccccc1)NC(=O)C1(NC(=O)CCS)CCCCC1)C(=O)N[C@@H](CC(N)=O)C(=O)N[C@@H](CS)C(=O)N1CCC[C@H]1C(=O)N[C@H](CCCN=C(N)N)C(=O)NCC(N)=O | 316 | ~4500 | ~50000 | 0.31 | – | – |
| NC(=O)CC[C@H](NC(=O)C1(NC(=O)[C@H](Cc2ccc(O)cc2)NC(=O)CCS)CCCCC1)C(=O)N[C@@H](CC(N)=O)C(=O)N[C@@H](CS)C(=O)N1CCC[C@H]1C(=O)N[C@H](CCCN=C(N)N)C(=O)NCC(N)=O | – | <4 | – | 0 | 0 | – |
| NC(=O)CC[C@H](NC(=O)[C@H](Cc1ccccc1)NC(=O)[C@H](Cc1ccc(O)cc1)NC(=O)CCS)C(=O)N[C@@H](CC(N)=O)C(=O)N[C@@H](CS)C(=O)N1CCC[C@H]1C(=O)N[C@H](CCCN=C(N)N)C(=O)NCC(N)=O | – | – | – | – | – | Activity (Rattus norvegicus [6]): <5.1 IU/mg; Activity (Rattus norvegicus [7]): <50000 IU/mg |
| NC(=O)CC[C@H](NC(=O)C1(NC(=O)[C@H](Cc2ccc(O)cc2)NC(=O)CCS)CCCCC1)C(=O)N[C@@H](CC(N)=O)C(=O)N[C@@H](CS)C(=O)N1CCC[C@H]1C(=O)N[C@@H](CCCN=C(N)N)C(=O)NCC(N)=O | – | ~0.8 | ~25 | <0.04 | 0.34 | – |
| NC(=O)CC[C@H](NC(=O)[C@H](Cc1ccccc1)NC(=O)C1(NC(=O)[C@@H](N)CS)CCCCC1)C(=O)N[C@@H](CC(N)=O)C(=O)N[C@@H](CS)C(=O)N1CCC[C@H]1C(=O)N[C@@H](CCCN=C(N)N)C(=O)NCC(N)=O | ~2510 | – | ~9300 | – | 56.6 | Activity (Rattus norvegicus [8]): <900 IU/mg |
| NC(=O)CC[C@H](NC(=O)C1(NC(=O)[C@H](Cc2ccc(O)cc2)NC(=O)[C@@H](N)CS)CCCCC1)C(=O)N[C@@H](CC(N)=O)C(=O)N[C@@H](CS)C(=O)N1CCC[C@H]1C(=O)N[C@@H](CCCN=C(N)N)C(=O)NCC(N)=O | – | ~0.1 | ~1.4 | 0 | 0.24 | – |
| NC(=O)CC[C@H](NC(=O)[C@H](Cc1ccccc1)NC(=O)C1(NC(=O)CCS)CCCCC1)C(=O)N[C@@H](CC(N)=O)C(=O)N[C@@H](CS)C(=O)N1CCC[C@H]1C(=O)N[C@@H](CCCN=C(N)N)C(=O)NCC(N)=O | 794 | ~4500 | ~50000 | 0.71 | 17.2 | – |
| NC(=O)CC[C@H](NC(=O)[C@H](Cc1ccccc1)NC(=O)C1(NC(=O)[C@@H](N)CS)CCCCC1)C(=O)N[C@@H](CC(N)=O)C(=O)N[C@@H](CS)C(=O)N1CCC[C@H]1C(=O)N[C@H](CCCN=C(N)N)C(=O)NCC(N)=O | ~2000 | – | ~9300 | – | – | Activity (Rattus norvegicus [8]): <900 IU/mg; Kb (Rattus norvegicus [4]): ~1580 nM |
| NC(=O)CC[C@H](NC(=O)[C@H](Cc1ccccc1)NC(=O)C1(NC(=O)CC2(S)CCCCC2)CCCCC1)C(=O)N[C@@H](CC(N)=O)C(=O)N[C@@H](CS)C(=O)N1CCC[C@H]1C(=O)N[C@H](CCCN=C(N)N)C(=O)NCC(N)=O | 47.9 | <4 | – | – | – | Kb (Rattus norvegicus [4]): 234 nM |
| NC(=O)CC[C@H](NC(=O)[C@H](Cc1ccccc1)NC(=O)[C@H](Cc1ccc(O)cc1)NC(=O)[C@@H](N)CS)C(=O)N[C@@H](CC(N)=O)C(=O)N[C@@H](CS)C(=O)N1CCC[C@H]1C(=O)N[C@H](CCCN=C(N)N)C(=O)NCC(N)=O | – | – | – | 0.4 | 4.1 | Activity (Rattus norvegicus [9]): <257 IU/mg |
| CC(C)[C@H](NC(=O)C1(NC(=O)[C@H](Cc2ccc(O)cc2)NC(=O)CCS)CCCCC1)C(=O)N[C@@H](CC(N)=O)C(=O)N[C@@H](CS)C(=O)N1CCC[C@H]1C(=O)N[C@H](CCCN=C(N)N)C(=O)NCC(N)=O | – | 450 | 4500 | 0 | 0 | – |
| NC(=O)CC[C@H](NC(=O)[C@H](Cc1ccccc1)NC(=O)C1(NC(=O)CC2(S)CCCCC2)CCCCC1)C(=O)N[C@@H](CC(N)=O)C(=O)N[C@@H](CS)C(=O)N1CCC[C@H]1C(=O)N[C@@H](CCCN=C(N)N)C(=O)NCC(N)=O | 46.8 | ~0.1 | ~1.4 | – | – | Kb (Rattus norvegicus [4]): 55 nM |
| NC(=O)CC[C@H](NC(=O)[C@H](Cc1ccccc1)NC(=O)[C@H](Cc1ccc(O)cc1)NC(=O)CCS)C(=O)N[C@@H](CC(N)=O)C(=O)N[C@@H](CS)C(=O)N1CCC[C@H]1C(=O)N[C@@H](CCCN=C(N)N)C(=O)NCC(N)=O | – | – | – | – | – | Activity (Rattus norvegicus [10]): <370 IU/mg; Activity (Rattus norvegicus [11]): <1745 IU/mg; Activity (Rattus norvegicus [12]): <63 IU/mg |
| CC(C)[C@H](NC(=O)[C@H](Cc1ccccc1)NC(=O)[C@H](Cc1ccc(O)cc1)NC(=O)[C@@H](N)CS)C(=O)N[C@@H](CC(N)=O)C(=O)N[C@@H](CS)C(=O)N1CCC[C@H]1C(=O)N[C@@H](CCCN=C(N)N)C(=O)NCC(N)=O (H-CYFVNCPRG-NH2) | – | 738 | – | – | 32 | – |
| CC(C)[C@H](NC(=O)C1(NC(=O)[C@H](Cc2ccc(O)cc2)NC(=O)[C@@H](N)CS)CCCCC1)C(=O)N[C@@H](CC(N)=O)C(=O)N[C@@H](CS)C(=O)N1CCC[C@H]1C(=O)N[C@@H](CCCN=C(N)N)C(=O)NCC(N)=O (H-CY[Ac6c]VNCPRG-NH2) | – | <0.4 | – | 0 | 0 | – |
| CC(C)[C@H](NC(=O)[C@H](Cc1ccccc1)NC(=O)C1(NC(=O)[C@@H](N)CS)CCCCC1)C(=O)N[C@@H](CC(N)=O)C(=O)N[C@@H](CS)C(=O)N1CCC[C@H]1C(=O)N[C@@H](CCCN=C(N)N)C(=O)NCC(N)=O (H-C[Ac6c]FVNCPRG-NH2) | 126 | ~2300 | ~23000 | – | 0.9 | – |
| NC(=O)CC[C@H](NC(=O)[C@H](Cc1ccccc1)NC(=O)[C@H](Cc1ccc(O)cc1)NC(=O)CC1(S)CCCCC1)C(=O)N[C@@H](CC(N)=O)C(=O)N[C@@H](CS)C(=O)N1CCC[C@H]1C(=O)N[C@@H](CCCN=C(N)N)C(=O)NCC(N)=O ({Cyclohexylacetyl(1-SH)}-YFQNCPRG-NH2) | – | 0.03 | – | – | – | Kb (Rattus norvegicus [4]): 4.47 nM |
| CC(C)[C@H](NC(=O)C1(NC(=O)[C@H](Cc2ccc(O)cc2)NC(=O)CC2(S)CCCCC2)CCCCC1)C(=O)N[C@@H](CC(N)=O)C(=O)N[C@@H](CS)C(=O)N1CCC[C@H]1C(=O)N[C@@H](CCCN=C(N)N)C(=O)NCC(N)=O ({Cyclohexylacetyl(1-SH)}-Y[Ac6c]VNCPRG-NH2) | ≥ 1000 | <4 | – | – | 0 | – |
| N=C(N)NCCC[C@H](NC(=O)[C@@H]1CCCN1C(=O)[C@@H]1CSSC[C@H](N)C(=O)N[C@@H](Cc2ccc(O)cc2)C(=O)N[C@@H](Cc2ccccc2)C(=O)N[C@@H](CCC(N)=O)C(=O)N[C@@H](CC(N)=O)C(=O)N1)C(=O)NCC(N)=O [VASOPRESSIN] | – | 465 | – | 17 | 412 | – |
